The values below come from ChEMBL document CHEMBL1156226, “Synthesis and structure-activity relationship studies of peptidomimetic PKB/Akt inhibitors: the significance of backbone interactions” (Bioorg Med Chem, 2010).

Square brackets hold non-standard residues; d marks the D form. Peptide text beside a SMILES is read from it. Gly(N-4-hydroxybenzyl) = O=C(O)CNCc1ccc(O)cc1; Gly(N-(CH2)3-guanidino) = N=C(N)NCCCNCC(=O)O; hLeu = CC(C)CC[C@H](N)C(=O)O; NMeNva = CCC[C@H](NC)C(=O)O; Nva = CCC[C@H](N)C(=O)O; Dap = NC[C@H](N)C(=O)O; NPrGly = CCCNCC(=O)O

The target of this test is RAC-alpha serine/threonine-protein kinase (Homo sapiens, UniProt P31749). The test can be described thus: Inhibition of PKB at 100 uM by radioactive kinase assay relative to control. Summed up: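 PKB/Akt enzyme HisAPHPKBEEEFlag, partly purified in one step on Ni-NTA agarose. The radioactive kinase reaction contains 50 mM Hepes pH 7.4, 0.1 mM EGTA, 0.1% 2-mercaptoethanol, 10 mM magnesium acetate, 3 uM RPRTSSF peptide substrate, 10 uM [γ32P]ATP and 0.005 units enzyme. Inhibition is given as percent reduction of activity against a no-inhibitor control. IC50 values, with 95% confidence ranges, come from curve fitting.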
Sequence of RAC-alpha serine/threonine-protein kinase (P31749 whole entry): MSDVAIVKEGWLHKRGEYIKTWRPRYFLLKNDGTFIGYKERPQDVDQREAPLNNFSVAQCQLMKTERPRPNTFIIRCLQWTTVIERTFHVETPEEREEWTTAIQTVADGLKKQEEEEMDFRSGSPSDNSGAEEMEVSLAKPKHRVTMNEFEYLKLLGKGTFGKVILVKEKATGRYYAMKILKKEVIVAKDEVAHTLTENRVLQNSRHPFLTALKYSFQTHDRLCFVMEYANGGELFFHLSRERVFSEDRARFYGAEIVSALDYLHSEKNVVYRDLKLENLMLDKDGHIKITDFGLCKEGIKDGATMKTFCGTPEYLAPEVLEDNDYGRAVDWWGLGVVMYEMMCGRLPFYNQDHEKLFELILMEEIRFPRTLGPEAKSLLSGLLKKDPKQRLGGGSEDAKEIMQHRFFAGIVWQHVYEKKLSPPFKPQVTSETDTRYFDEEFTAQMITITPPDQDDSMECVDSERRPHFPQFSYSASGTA
With `CCC[C@H](NC(=O)[C@H](CCCNC(=N)N)NC(=O)[C@@H]1CCCN1C(=O)[C@H](CCCNC(=N)N)NC(C)=O)C(=O)N[C@@H](Cc1ccc(O)cc1)C(=O)N(C)[C@@H](CN)C(=O)N[C@@H](CCC(C)C)C(N)=O` (HELM PEPTIDE1{[ac].R.P.R.[Nva].Y.[CN([C@@H](CN)C(=O)[*:2])[*:1]].[CC(C)CC[C@H](N[*:1])C(=O)[*:2]].[am]}$$$$V2.0), the inhibition (in general, the percentage by which the read-out fell short of the control) was found to be 33%.
Regarding `CCC[C@H](NC(=O)[C@H](CCCNC(=N)N)NC(=O)[C@@H]1CCCN1C(=O)[C@@H](N)CCCNC(=N)N)C(=O)N[C@@H](Cc1ccc(O)cc1)C(=O)N(C)[C@@H](CN)C(=O)N[C@@H](CCC(C)C)C(=O)O` (HELM PEPTIDE1{R.P.R.[Nva].Y.[CN([C@@H](CN)C(=O)[*:2])[*:1]].[CC(C)CC[C@H](N[*:1])C(=O)O]}$$$$V2.0), the inhibition is 0%.
On to `CCC[C@H](NC(=O)[C@H](CCCNC(=N)N)NC(=O)[C@@H]1CCCN1C(=O)[C@H](CCCNC(=N)N)NC(C)=O)C(=O)N(C)[C@@H](Cc1ccc(O)cc1)C(=O)N[C@@H](CN)C(=O)N[C@@H](CCC(C)C)C(N)=O` (HELM PEPTIDE1{[ac].R.P.R.[Nva].[meY].[NC[C@H](N[*:1])C(=O)[*:2]].[CC(C)CC[C@H](N[*:1])C(=O)[*:2]].[am]}$$$$V2.0), for which the inhibition was determined as 40%.
For `CCCN(CC(=O)N[C@@H](Cc1ccc(O)cc1)C(=O)N[C@@H](CN)C(=O)N[C@@H](CCC(C)C)C(N)=O)C(=O)[C@H](CCCNC(=N)N)NC(=O)[C@@H]1CCCN1C(=O)[C@H](CCCNC(=N)N)NC(C)=O` (Ac-RPR[NPrGly]Y[Dap][hLeu]-NH2), the inhibition amounted to 0%.
Then `CCC[C@H](NC(=O)[C@H](CCCNC(=N)N)NC(=O)[C@@H]1CCCN1C(=O)[C@H](CCCNC(=N)N)NC(C)=O)C(=O)N[C@@H](Cc1ccc(O)cc1)C(=O)N[C@@H](CN)C(=O)N(C)[C@@H](CCC(C)C)C(=O)O` (HELM PEPTIDE1{[ac].R.P.R.[Nva].Y.[NC[C@H](N[*:1])C(=O)[*:2]].[CC(C)CC[C@@H](C(=O)O)N(C)[*:1]]}$$$$V2.0), with 1%; and `CCC[C@H](NC(=O)CN(CCCNC(=N)N)C(=O)[C@@H]1CCCN1C(=O)[C@@H](N)CCCNC(=N)N)C(=O)N[C@@H](Cc1ccc(O)cc1)C(=O)N[C@@H](CN)C(=O)N[C@@H](CCC(C)C)C(N)=O` (H-RP[Gly(N-(CH2)3-guanidino)][Nva]Y[Dap][hLeu]-NH2), with 30%.
In the case of `CCC[C@H](NC(=O)[C@H](CCCNC(=N)N)NC(=O)[C@@H]1CCCN1C(=O)[C@H](CCCNC(=N)N)NC(C)=O)C(=O)N[C@@H](Cc1ccc(O)cc1)C(=O)N[C@@H](CN)C(=O)N[C@@H](CCC(C)C)C(=O)O` (HELM PEPTIDE1{[ac].R.P.R.[Nva].Y.[NC[C@H](N[*:1])C(=O)[*:2]].[CC(C)CC[C@H](N[*:1])C(=O)O]}$$$$V2.0), the inhibition was 66%.
In the case of `CCC[C@H](NC(=O)[C@H](CCCNC(=N)N)NC(=O)[C@@H]1CCCN1C(=O)[C@H](CCCNC(=N)N)NC(C)=O)C(=O)N[C@@H](Cc1ccc(O)cc1)C(=O)N(C)[C@@H](CN)C(=O)N[C@@H](CCC(C)C)C(=O)O` (HELM PEPTIDE1{[ac].R.P.R.[Nva].Y.[CN([C@@H](CN)C(=O)[*:2])[*:1]].[CC(C)CC[C@H](N[*:1])C(=O)O]}$$$$V2.0), the inhibition came to 1%.
Take `CCC[C@H](NC(=O)[C@H](CCCNC(=N)N)NC(=O)[C@@H]1CCCN1C(=O)[C@H](CCCNC(=N)N)NC(C)=O)C(=O)N[C@@H](Cc1ccc(O)cc1)C(=O)N[C@@H](CN)C(=O)N(CC(=O)O)CC(C)CC` (stereo partly drawn) (HELM PEPTIDE1{[ac].R.P.R.[Nva].Y.[NC[C@H](N[*:1])C(=O)[*:2]].[CCC(C)CN(CC(=O)O)[*:1]]}$$$$V2.0): the inhibition was 4%.
Next, `CCC[C@H](NC(=O)[C@H](CCCNC(=N)N)NC(=O)[C@@H]1CCCN1C(=O)[C@H](CCCNC(=N)N)NC(C)=O)C(=O)N[C@@H](Cc1ccc(O)cc1)C(=O)N[C@@H](CN)C(=O)N(C)[C@@H](CCC(C)C)C(N)=O` (HELM PEPTIDE1{[ac].R.P.R.[Nva].Y.[NC[C@H](N[*:1])C(=O)[*:2]].[CC(C)CC[C@@H](C(=O)[*:2])N(C)[*:1]].[am]}$$$$V2.0): 29%; `CCC[C@H](NC(=O)[C@H](CCCNC(=N)N)NC(=O)[C@@H]1CCCN1C(=O)[C@@H](N)CCCNC(=N)N)C(=O)N[C@@H](Cc1ccc(O)cc1)C(=O)N(C)[C@@H](CN)C(=O)N[C@@H](CCC(C)C)C(N)=O` (HELM PEPTIDE1{R.P.R.[Nva].Y.[CN([C@@H](CN)C(=O)[*:2])[*:1]].[CC(C)CC[C@H](N[*:1])C(=O)[*:2]].[am]}$$$$V2.0): 75%.
Turning to `CCC[C@H](NC(=O)[C@H](CCCNC(=N)N)NC(=O)[C@@H]1CCCN1C(=O)[C@H](CCCNC(=N)N)NC(C)=O)C(=O)N(CC(=O)N[C@@H](CN)C(=O)N[C@@H](CCC(C)C)C(=O)O)Cc1ccc(O)cc1` (Ac-RPR[Nva][Gly(N-4-hydroxybenzyl)][Dap][hLeu]-OH), the inhibition turned out to be 28%.
In the case of `CCCN(CC(=O)N[C@@H](Cc1ccc(O)cc1)C(=O)N[C@@H](CN)C(=O)N[C@@H](CCC(C)C)C(N)=O)C(=O)[C@H](CCCNC(=N)N)NC(=O)[C@@H]1CCCN1C(=O)[C@@H](N)CCCNC(=N)N` (H-RPR[NPrGly]Y[Dap][hLeu]-NH2), the inhibition was determined as 16%.
On to `CCC[C@H](NC(=O)[C@H](CCCNC(=N)N)N(C)C(=O)[C@@H]1CCCN1C(=O)[C@@H](N)CCCNC(=N)N)C(=O)N[C@@H](Cc1ccc(O)cc1)C(=O)N[C@@H](CN)C(=O)N[C@@H](CCC(C)C)C(=O)O` (HELM PEPTIDE1{R.P.[meR].[Nva].Y.[NC[C@H](N[*:1])C(=O)[*:2]].[CC(C)CC[C@H](N[*:1])C(=O)O]}$$$$V2.0), for which the inhibition came out at 42%.
Then `CCC[C@H](NC(=O)[C@H](CCCNC(=N)N)NC(=O)[C@@H]1CCCN1C(=O)[C@H](CCCNC(=N)N)NC(C)=O)C(=O)N(CC(=O)N[C@@H](CN)C(=O)N[C@@H](CCC(C)C)C(N)=O)Cc1ccc(O)cc1` (Ac-RPR[Nva][Gly(N-4-hydroxybenzyl)][Dap][hLeu]-NH2), with 49%; and `CCC[C@H](NC(=O)[C@H](CCCNC(=N)N)NC(=O)[C@@H]1CCCN1C(=O)[C@H](CCCNC(=N)N)NC(C)=O)C(=O)N[C@@H](Cc1ccc(O)cc1)C(=O)N[C@@H](CN)C(=O)N(CC(N)=O)CC(C)CC` (stereo partly drawn) (HELM PEPTIDE1{[ac].R.P.R.[Nva].Y.[NC[C@H](N[*:1])C(=O)[*:2]].[CCC(C)CN(CC(=O)[*:2])[*:1]].[am]}$$$$V2.0), with 1%.
On to `CCC[C@@H](C(=O)N[C@@H](Cc1ccc(O)cc1)C(=O)N[C@@H](CN)C(=O)N[C@@H](CCC(C)C)C(N)=O)N(C)C(=O)[C@H](CCCNC(=N)N)NC(=O)[C@@H]1CCCN1C(=O)[C@@H](N)CCCNC(=N)N` (H-RPR[NMeNva]Y[Dap][hLeu]-NH2), for which the inhibition turned out to be 62%.
Then `CCC[C@H](NC(=O)[C@H](CCCNC(=N)N)NC(=O)[C@@H]1CCCN1C(=O)[C@@H](N)CCCNC(=N)N)C(=O)N[C@@H](Cc1ccc(O)cc1)C(=O)N[C@@H](CN)C(=O)N(CC(N)=O)CC(C)CC` (stereo partly drawn) (HELM PEPTIDE1{R.P.R.[Nva].Y.[NC[C@H](N[*:1])C(=O)[*:2]].[CCC(C)CN(CC(=O)[*:2])[*:1]].[am]}$$$$V2.0), with 39%.
